Source: PubChem BioAssay (several laboratories)
This is a sample that favours compounds with a hit; in the whole collection about 1.4% have one here.
KLK5 inh: human KLK5 protease inhibitors, primary screen, biochemical, 1536-well; inhibition, % at 5 µM; Kallikrein-5 (Homo sapiens), Q9Y337; actives 0.59% (n = 210,000); recombinant hK5, fluorogenic AMC substrate cleavage;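 active = inhibition of 40% or more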;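 also: 0% = enzyme controls without compound and 100% = no-enzyme blanks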
Target sequence (Q9Y337 67-293 limits assumed): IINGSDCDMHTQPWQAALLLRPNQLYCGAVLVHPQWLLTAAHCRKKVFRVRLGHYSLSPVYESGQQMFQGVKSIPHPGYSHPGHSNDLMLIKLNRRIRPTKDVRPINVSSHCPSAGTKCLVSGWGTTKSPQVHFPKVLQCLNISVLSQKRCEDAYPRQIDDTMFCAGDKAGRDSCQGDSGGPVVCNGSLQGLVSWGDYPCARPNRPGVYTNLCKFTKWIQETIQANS
FXIIa inh 1536: human FXIIa protease inhibitors, primary screen, biochemical, 1536-well; inhibition, % at 5 µM; purified FXIIa, Boc-QGR-AMC fluorogenic substrate, 2 h; Coagulation factor XII (Homo sapiens), P00748; actives 0.3% (n = 220,000); in the data active = inhibition above about 40%;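 also: 0% = enzyme with no compound and 100% = blank without enzyme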
FXIa inh 1536: human FXIa protease inhibitors, primary screen, biochemical, 1536-well | AID 798, 2007 | purified FXIa, Boc-Glu-Ala-Arg-AMC fluorogenic substrate | Coagulation factor XI (Homo sapiens), P03951 | inhibition, % at 5 µM | actives 0.14% (n = 220,000);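 active = inhibition of at least 40%; inactive = inhibition below 40%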;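 also: fluorescence of freed AMC excited at 355 nm; 0% = enzyme without compound and 100% = no enzyme blank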
Rce1 inh: yeast Rce1p protease inhibitors, primary screen, biochemical, fluorescence, cell-free homogeneous | CAAX prenyl protease 2 (Saccharomyces cerevisiae (strain ATCC 204508 / S288c)), Q03530 | yeast membranes, quenched prenylated peptide cleavage fluorescence | calls only | actives 0.27% (n = 290,000);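 active = fall in fluorescence gain of 50% or more versus controls, with final raw signal at or below 3038400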;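 also: plate controls were neutral control wells for no effect and wells lacking membranes for full effect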
CTSL1 counter: Fasciola hepatica cathepsin L1 inhibitors, primary screen, counter-screen for PFM18AAP inhibitor project, biochemical, QFRET, fluorogenic peptide substrate; recombinant F. hepatica cathepsin L1, Z-Leu-Arg-MCA fluorescence; AID 1906, 2009; actives 0.49% (n = 300,000); inhibition, % at 5.96 µM;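 active = inhibition above the mean of all tested compounds plus 3 SD, set per screening campaign, cut at about 17% in these data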;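 also: 0% = plate median of test compound wells and 100% = 1 µM Z-Phe-Ala-diazomethylketone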
Thrombin inh: human alpha-thrombin inhibitors, primary screen, counter-screen for coagulation protease inhibitor project, biochemical, 1536-well, fluorogenic AMC substrate; AID 1046, 2008; Prothrombin (Homo sapiens), P00734; inhibition, % at 5 µM; Boc-VPR-AMC fluorogenic substrate cleavage; actives 0.26% (n = 220,000);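 active = inhibition at or above 40%; inactive = inhibition below 40%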;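 also: 0% = enzyme with no compound and 100% = wells without enzyme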
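Material: human alpha-thrombin enzyme / Medium: pH 7.5 Tris (50 mM) with NaCl 150 mM, Tween 20 0.05% / Compound: single-point dosing at 5 µM, 0.2% DMSO / Incubation: enzyme reaction carried out at room temperature / Detection: AMC fluorescence, 355/460 nm / Read-out basis: percent inhibition scaled between no-compound controls and no-enzyme blanks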
Numbers without * were called inactive.

`O=C(NNC(=O)c1ccc(O)c(Cl)c1)c1cccc(S(=O)(=O)N2CCOCC2)c1` gave Rce1 inh active and CTSL1 counter 6.
`COc1ccc(CNC(=O)[C@@H](NC(=O)C2CCN(C(=O)[C@@H](N)CCSC)CC2)C(C)C)cc1` gave CTSL1 counter -2.
For CN1CCc2c(c3c(n2C)CCN(C)[C@H]3c2ccccc2F)[C@@H]1c1ccccc1F the results were KLK5 inh -6, FXIIa inh 1536 4, FXIa inh 1536 -18 and Thrombin inh -6.
`COc1cccc(OCCCCN2CC(C)OC(C)C2)c1` (stereo unspecified) gave KLK5 inh -2, FXIIa inh 1536 -10, FXIa inh 1536 3, CTSL1 counter -4 and Thrombin inh 4.
For Cc1ccc(NC2=C(N3CCCCC3)C(=O)c3ccccc3C2=O)cc1 the results were KLK5 inh -6, FXIIa inh 1536 9, FXIa inh 1536 2, Rce1 inh inactive, CTSL1 counter 34* and Thrombin inh -1.
Screening C/C(CC(=O)NCCCN1CCOCC1)=N\NC(=O)COc1ccc(C)cc1 returned KLK5 inh 47*, FXIIa inh 1536 24, FXIa inh 1536 3, Rce1 inh inactive, CTSL1 counter -3 and Thrombin inh 11.
`CCOC(=O)N1CCN(C(=O)c2ccccc2N(C)S(C)(=O)=O)CC1` gave KLK5 inh -14, FXIIa inh 1536 -4, FXIa inh 1536 -5, Rce1 inh inactive, CTSL1 counter -6 and Thrombin inh 55*.
`Cc1ccccc1C(=O)NC1CC(C)(C)NC(C)(C)C1` gave KLK5 inh 58*, FXIIa inh 1536 17, FXIa inh 1536 3, Rce1 inh inactive, CTSL1 counter -2 and Thrombin inh 33.
Cn1ncc(Cl)c(Oc2ccc(Cl)cc2)c1=O was read as KLK5 inh -5, FXIIa inh 1536 16, FXIa inh 1536 10, Rce1 inh inactive, CTSL1 counter -2 and Thrombin inh 1.
CCCCn1nnc(NC(=O)COc2ccc(Cl)c(C)c2)n1 was read as KLK5 inh 104*, FXIIa inh 1536 7, FXIa inh 1536 0, Rce1 inh inactive, CTSL1 counter -3 and Thrombin inh 10.
For CC(=O)N/C(=N\c1nc(C)cc(C)n1)Nc1ccc2ccccc2c1 the results were Rce1 inh inactive and CTSL1 counter 6.
CCOC(=O)C(C(=O)NCc1cccc(OC)c1)c1ncc(C(F)(F)F)cc1Cl (stereo unspecified) was read as KLK5 inh 36, FXIIa inh 1536 45*, FXIa inh 1536 19, Rce1 inh inactive, CTSL1 counter 0 and Thrombin inh 25.
Screening CCOC(=O)c1c(C)nc(-c2ccccc2)nc1N returned KLK5 inh 2, FXIIa inh 1536 9, FXIa inh 1536 1, Rce1 inh inactive, CTSL1 counter 2 and Thrombin inh -9.
Screening CC(C)(C)NC(=O)NC(=O)CN1CCN(C(c2ccccc2)c2ccccc2)CC1 returned KLK5 inh -4, FXIIa inh 1536 4, FXIa inh 1536 -6, Rce1 inh inactive, CTSL1 counter 5 and Thrombin inh 0.
`O=C(O)Cc1ccccc1C(=O)O` gave KLK5 inh -24, FXIIa inh 1536 -4, FXIa inh 1536 -14, Rce1 inh inactive, CTSL1 counter 1 and Thrombin inh 44*.
CC(C)(C)OC(=O)N1CCN(CCNC(=O)c2ccccc2)CC1 was read as Rce1 inh inactive and CTSL1 counter -5.
Screening CC(C)CCn1c(COc2ccccc2)nn(CCC#N)c1=S returned Rce1 inh inactive and CTSL1 counter -2.
